The experiment deals with Isocitrate dehydrogenase [NADP] cytoplasmic (Homo sapiens, UniProt O75874, R132H). As to the kind of experiment: Inhibition of human C-terminal His8-tagged IDH1-R132H mutant expressed in Escherichia coli Rosetta assessed as inhibition of ketoreductase activity by measuring NADPH consumption preincubated for 60 mins followed by addition of alpha-KG as substrate measured after 50 mins in presence of NADPH and Mg2+ by resazurin based diaphorase-coupled fluorescence assay. The procedure, abridged:
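IDH1-R132H–Mg2+ ketoreductase assay reading NADPH consumption through a diaphorase-coupled fluorescence reaction. Buffer contained 0.01% Tween 20 against aggregation. Primary screen at 15 μM in duplicate, with positives set at ≥60% inhibition in both replicates. Retests were in 8-point dose.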
A general note: The colour change of resazurin is a common sign of viable cells or microbes.

Chain of Isocitrate dehydrogenase [NADP] cytoplasmic (O75874 2-414 R132H limits assumed): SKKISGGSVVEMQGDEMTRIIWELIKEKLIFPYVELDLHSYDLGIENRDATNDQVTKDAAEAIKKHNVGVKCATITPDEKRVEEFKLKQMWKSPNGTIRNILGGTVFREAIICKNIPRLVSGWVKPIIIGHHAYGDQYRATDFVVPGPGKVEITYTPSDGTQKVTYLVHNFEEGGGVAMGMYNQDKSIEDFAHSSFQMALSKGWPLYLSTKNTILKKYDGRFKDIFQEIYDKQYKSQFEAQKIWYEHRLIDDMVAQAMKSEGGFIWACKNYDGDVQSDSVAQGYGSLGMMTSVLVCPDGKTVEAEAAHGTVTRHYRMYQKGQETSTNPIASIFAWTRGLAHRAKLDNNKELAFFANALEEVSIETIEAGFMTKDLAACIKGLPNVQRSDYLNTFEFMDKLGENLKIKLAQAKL

Consider `C[C@@H]1CN([C@@H](C)CO)S(=O)(=O)c2ccc(C#Cc3ccccc3F)cc2O[C@H]1CN(C)C(=O)NC1CCCCC1`, for which the 50% inhibitory concentration (IC50) is 91 nM.
As to `COc1ccc(OC[C@H](C)N2C[C@@H](C)[C@H](CN(C)C(=O)NC3CCCCC3)Oc3cc(C#Cc4cccnc4)ccc3S2(=O)=O)cc1`, the IC50 was 96 nM.
With `C[C@@H]1CN([C@@H](C)CO)S(=O)(=O)c2ccc(C#Cc3cccc(F)c3)cc2O[C@H]1CN(C)CCC1CCNCC1`, the IC50 was 7400 nM.
Take `C[C@@H]1CN([C@@H](C)CO)S(=O)(=O)c2ccc(C#Cc3cccnc3)cc2O[C@H]1CN(C)C(=O)NC1CCCCC1`: the IC50 was found to be 140 nM.
The value for `C[C@@H]1CN([C@@H](C)CO)S(=O)(=O)c2ccc(C#Cc3cccc(F)c3)cc2O[C@H]1CN(C)C(=O)C1CCOCC1` was 7900 nM.
For `Cc1noc(C)c1NC(=O)N(C)C[C@@H]1Oc2cc(C#Cc3cccc(F)c3)ccc2S(=O)(=O)N([C@@H](C)CO)C[C@H]1C`, the IC50 worked out at 11000 nM.
The value for `C[C@@H]1CN([C@@H](C)CN(C)C)S(=O)(=O)c2ccc(C#Cc3ccc(F)cc3)cc2O[C@H]1CN(C)C(=O)NC1CCCCC1` was 32 nM; that for `C[C@@H]1CN([C@@H](C)CO)S(=O)(=O)c2ccc(C#Cc3cccc(Cl)c3)cc2O[C@H]1CN(C)C(=O)NC1CCCCC1` was 60 nM.
The value for `C[C@@H]1CN([C@@H](C)CO)S(=O)(=O)c2ccc(C#Cc3cccc(F)c3)cc2O[C@H]1CN(C)C(=O)Nc1ccccc1` was 3100 nM.
The value for `C[C@@H]1CN([C@@H](C)CO)S(=O)(=O)c2ccc(C#Cc3cccc(F)c3)cc2O[C@H]1CN(C)C(=O)OC(C)(C)C` was 1600 nM; that for `C[C@@H]1CN([C@@H](C)CO)S(=O)(=O)c2ccc(C#Cc3cncnc3)cc2O[C@H]1CN(C)C(=O)NC1CCCCC1` was 320 nM; that for `C[C@@H]1CN([C@@H](C)CO)S(=O)(=O)c2ccc(C#CBr)cc2O[C@H]1CN(C)C(=O)NC1CCCCC1` was above 20000 nM.
Consider `C[C@@H]1CN([C@@H](C)CO)S(=O)(=O)c2ccc(C#Cc3cccc(F)c3)cc2O[C@H]1CN(C)C(=O)NCC1CCCCC1`, for which the IC50 came out at 160 nM.
For `C[C@@H]1CN([C@@H](C)CO)S(=O)(=O)c2ccc(C#Cc3cccc(F)c3)cc2O[C@H]1CN(C)C(=O)NC1CCCC1` the value was 80 nM; for `C[C@@H]1CN([C@@H](C)CO)S(=O)(=O)c2ccc(C#Cc3cccc(F)c3)cc2O[C@H]1CN(C)C(=O)C1CCCCC1`, 440 nM.
The value for `C[C@@H]1CN([C@H](C)CO)S(=O)(=O)c2ccc(C#Cc3cccc(F)c3)cc2O[C@@H]1CN(C)C(=O)NC1CCCCC1` was 5300 nM; that for `COc1ccc(C#Cc2ccc3c(c2)O[C@@H](CN(C)C(=O)NC2CCCCC2)[C@H](C)CN([C@@H](C)CO)S3(=O)=O)cc1` was 91 nM.
For the compound `C[C@@H]1CN([C@@H](C)CO)S(=O)(=O)c2ccc(-c3cccnc3)cc2O[C@H]1CN(C)C(=O)NC1CCCCC1`, the IC50 is 6400 nM.
On to `C[C@@H]1CN([C@@H](C)CO)S(=O)(=O)c2ccc(C#Cc3ccc(F)cn3)cc2O[C@H]1CN(C)C(=O)NC1CCCCC1`, for which the half-inhibitory concentration (IC50) turned out to be 260 nM.
Consider `C[C@H](CO)N1C[C@H](C)[C@H](CN(C)C(=O)NC2CCCCC2)Oc2cc(C#Cc3cccc(F)c3)ccc2S1(=O)=O`, for which the IC50 is above 20000 nM.
For `C[C@@H]1CN([C@H](C)CO)S(=O)(=O)c2ccc(C#Cc3cccc(F)c3)cc2O[C@H]1CN(C)C(=O)NC1CCCCC1` the value was 600 nM; for `C[C@@H]1CN([C@@H](C)CO)S(=O)(=O)c2ccc(/C=C/c3ccccc3)cc2O[C@H]1CN(C)C(=O)NC1CCCCC1`, 190 nM.
The value for `C[C@H]1CN([C@@H](C)CO)S(=O)(=O)c2ccc(C#Cc3cccc(F)c3)cc2O[C@@H]1CN(C)C(=O)NC1CCCCC1` was 1000 nM; that for `C[C@@H]1CN([C@@H](C)CO)S(=O)(=O)c2ccc(C#Cc3cccnc3)cc2O[C@H]1CN(C)C(=S)NC1CCCCC1` was 160 nM; that for `C[C@@H]1CN([C@@H](C)CO)S(=O)(=O)c2ccc(C#Cc3cccc(F)c3)cc2O[C@@H]1CN(C)C(=O)NC1CCCCC1` was 3900 nM.

As a reminder, the IC50 is the concentration that inhibits the measured activity by half.
